Compound activity: PubChem, several laboratories
TPT1 inhibitor: C. albicans TPT1 enzyme inhibition; recombinant caTPT1, FP RNA substrate dephosphorylation; inhibition, % at 5 µM; 300,000 tested, 0.81% active;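 active means inhibition above the mean of all tested compounds plus 3 SD, set per screening campaign, cut at about 24% in these data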;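 further: plate controls were DMSO alone for no effect and ferristatin control at 100 nM for full effect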
HNF4A DNA FP: change in binding of human HNF4 alpha to DNA. AID 1224865. 360,000 tested, 0.3% active. HNF4a-FITC DNA binding, fluorescence polarization, 1 h. activity change, % at 10 µM. P41235; in the data active means activity change above about 30%, passing the limit was not always enough
Target sequence (P41235 whole entry, looked up): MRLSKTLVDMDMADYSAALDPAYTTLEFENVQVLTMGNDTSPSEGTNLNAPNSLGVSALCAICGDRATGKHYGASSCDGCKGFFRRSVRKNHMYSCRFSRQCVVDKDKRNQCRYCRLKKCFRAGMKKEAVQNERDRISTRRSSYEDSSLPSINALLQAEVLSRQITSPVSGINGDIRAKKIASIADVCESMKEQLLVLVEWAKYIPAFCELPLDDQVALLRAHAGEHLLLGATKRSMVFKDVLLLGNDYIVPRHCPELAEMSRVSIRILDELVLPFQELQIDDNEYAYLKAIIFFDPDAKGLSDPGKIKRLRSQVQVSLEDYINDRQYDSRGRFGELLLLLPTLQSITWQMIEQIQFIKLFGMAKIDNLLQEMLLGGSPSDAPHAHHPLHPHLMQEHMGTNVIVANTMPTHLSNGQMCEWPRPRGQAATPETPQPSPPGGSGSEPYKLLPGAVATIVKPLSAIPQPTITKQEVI
NadD block: inhibitors of Staphylococcus aureus NadD; purified NadD enzyme, colorimetric absorbance read-out; inhibition, % at 20 µM; 360,000 tested, 0.78% active; AID 602399; in the data active means inhibition above about 26%
PP1 counter: counter-screen for PP5 inhibitors: inhibitors of human PP1-alpha. AID 2235. 320,000 tested, 0.9% active. inhibition, % at 6.7 µM. P62136. purified PP1alpha, OMFP fluorescence;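 active means inhibition above the mean inhibition of all tested compounds plus 3 SD, computed separately for each screening campaign, cut at about 15% in these data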
CSN deneddyl inh: blocks human CSN-mediated cullin deneddylation | Q92905 | Purified CSN, SCF-Nedd8-OG deneddylation, fluorescence polarization | inhibition, % at 12.5 µM | 360,000 tested, 0.38% active;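 active means pattern-corrected inhibition above about 35%, with an unprinted fluorescence ratio check between 0.5 and 1.5, limit read from the data, passing the limit was not always enough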;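 further: 0% = enzyme with substrate and 100% = substrate without enzyme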
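test system = HEK293T-derived human Csn5 enzyme | amount = 0.24 nM Csn5 enzyme, final concentration | medium = Tris/NaCl/DTT buffer, pH 7.5 | schedule = 90 min reaction at room temperature | signal = FP | evaluation = inhibition of Csn5 cleavage, % | compound dosing = single dose of 12.5 µM compound with 0.25% DMSO | probe or stimulus = 10 nM SCFSkp2-Nedd8OG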
Rpn11 block: Rpn11 (human) deubiquitinase inhibition; O00487; human 26S proteasome, Ub4-pepOG fluorescence polarization; 20S core pre-blocked with epoxomicin; inhibition, % at 20 µM; 360,000 tested, 0.59% active; AID 588493;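 active means inhibition at 20 µM, scaled to each plate's controls, above about 33%, limit read from the data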
Rpn11 confirm: confirmation of human proteasome Rpn11 inhibitors | shares compounds with Rpn11 block | inhibition, % at 20 µM | 1,900 tested, 29% active | purified human 26S proteasome, Ub4-pepOG fluorescence polarization; proteasome pretreated with epoxomicin
MMP-2 counter: counter-screen for RPN11 inhibitors: inhibition of human MMP-2; 1,900 tested, 4% active; shares compounds with Rpn11 block; AID 602330; recombinant MMP-2, FRET peptide cleavage fluorescence; inhibition, % at 20 µM;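 further: human MMP-2 activated beforehand with APMA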
Thrombin inh: blocks bovine thrombin, flagging nonselective RPN11 hits | shares compounds with Rpn11 block | bovine thrombin cleavage of Ub4-pepOG, fluorescence polarization | inhibition, % at 20 µM | 1,900 tested, 13% active | AID 602333;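 active means mean inhibition at least 40% at 20 µM, or signal 3 deviations below plate average, so some actives read negative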;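 further: plate controls were thrombin with DMSO for no effect and buffer wells lacking thrombin for full effect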
* marks the source's active call; other numbers are inactive results; nt = no result shown. A selection: hits, their analogues and other compounds. The true share with any hit is near 2.7%. Unless noted, no stated cut-off is given here; in the data, active means inhibition above about 40%; inactive means the rest.

SMILES	TPT1 inhibitor	HNF4A DNA FP	NadD block	PP1 counter	CSN deneddyl inh	Rpn11 block	Rpn11 confirm	MMP-2 counter	Thrombin inh
Cc1cc(C)c2cc3c(N)c(C(=O)Nc4c(C)[nH]c(=O)[nH]c4=O)sc3nc2c1	48*	5	23	3	0	46*	122*	-29	13
COc1cc(S(=O)(=O)N2CCN(Cc3ccc4c(c3)OCO4)CC2)ccc1NC(C)=O	nt	8	-3	nt	10	65*	4	-11	-7
COc1ccc(C2CC(c3cccs3)=NN2C(=O)CSC2=NCCS2)cc1 (centres undefined)	3	8	11	4	1	80*	18	-18	10
CCCCCCCC(=O)Nc1ccc(C(=O)N/N=C/c2cccc([N+](=O)[O-])c2)cc1	-7	-7	10	3	4	38*	3	-34	-11
CC1(C)NC(=O)N(CC(O)COc2cc3ccccc3cc2C(=O)N2CCCCC2)C1=O (centres undefined)	-2	0	-5	-1	1	67*	-29	-18	-13
Cc1cccc(N2CCN(S(=O)(=O)c3cc4c(cc3Cl)NC(=O)CO4)CC2)c1C	-3	7	18	5	6	44*	38	-18	18
Cc1cccc(OCCCC(=O)N2CCCCCC2)c1C	nt	6	-3	nt	4	47*	-16	-1	-18
Cc1cc(C)n(-c2nc(NC(C)(C)C)nc(NC(C)(C)C)n2)n1	-2	2	-4	2	3	-2	nt	nt	nt
Cc1cccc(CN2C(=O)N/C(=C/c3cc(C)n(-c4cc(C)ccn4)c3C)C2=O)c1	0	3	11	6	10	4	nt	nt	nt
COc1cc(C2C(C(=O)c3ccc(C)o3)=C(O)C(=O)N2c2cc(C)on2)cc(Br)c1O (centres undefined)	3	-2	0	5	6	-9	nt	nt	nt
O=C(CN1CCCC1)N/N=C/c1c(O)ccc2ccccc12	9	10	11	0	9	46*	1	-19	-11
Cc1c(S(=O)(=O)NC2CCCCCC2)c(=O)n(C)c(=O)n1C	-1	-1	1	-1	-2	-8	nt	nt	nt
CCOC(=O)C1=C(c2ccccc2)NC(=S)NC1C (centres undefined)	-3	3	-2	4	4	112*	-14	-39	-26
COC(=O)c1ccc(/C=N/OCC(=O)NCCc2ccc(OC)c(OC)c2)cc1	-2	2	-16	-2	-14	33*	2	-6	-13
CCCN(C(=O)c1cc(S(=O)(=O)N2CCCCCC2)ccc1OC)C1CCS(=O)(=O)C1 (centres undefined)	-2	-1	-1	-4	0	-7	nt	nt	nt
CCOc1ccc(N=Nc2ccc(O)c3ncccc23)cc1	nt	3	10	nt	-1	23	nt	nt	nt
Cc1ccc(S(=O)(=O)N2[C@@H](c3ccc(Cl)cc3)C(C(=O)O)=C[C@H]2CC2CCCC2)cc1	nt	-2	6	nt	9	10	nt	nt	nt
Cc1ccc(CN(C)C(=O)COC(=O)CSc2cc(C)c3ccccc3n2)cc1	nt	-3	3	-2	0	-5	nt	nt	nt
CCNC(=O)C1(C)CCN(Cc2ccc(-c3ccccc3)cc2)C1 (centres undefined)	nt	0	-1	nt	-4	-1	nt	nt	nt
CCc1ccc(CNC(=O)C2CCCN(c3nnc(C)c4c(C)n(-c5ccccc5)nc34)C2)cc1 (centres undefined)	17	19	7	9	13	60*	27	-136	-5
Cc1cc(C(=O)Nc2c(C)n(C)n(-c3ccccc3)c2=O)c2ccccc2n1	-6	2	5	0	2	-5	nt	nt	nt
CC1(C(=O)O)Sc2[nH]c(=O)sc2C2c3ccccc3OC(=O)C21 (centres undefined)	-7	39*	-3	2	3	48*	-4	8	-2
COc1cc(/C=C2\SC(=O)N(CCNC(=O)c3sc4cc(F)ccc4c3Cl)C2=O)cc(OC)c1OC	-2	5	-2	-5	5	43*	-1	-31	-8
Cc1ccc(S(=O)(=O)N2[C@@H](c3ccc(Cl)c(Cl)c3)C(C(=O)O)=C[C@H]2CC2CCCC2)cc1	nt	-3	14	nt	9	57*	19	-11	12
Cc1cc(/C=C(/C#N)c2nc3ccccc3[nH]2)c(C)n1-c1cc(C(=O)O)cc(C(=O)O)c1	nt	-33	6	nt	21	20	nt	nt	nt
SMILES	TPT1 inhibitor	HNF4A DNA FP	NadD block	PP1 counter	CSN deneddyl inh	Rpn11 block	Rpn11 confirm	MMP-2 counter	Thrombin inh
Cc1c(C(=O)N2CCOCC2)sc(NC(=O)c2ccc3c(c2)OCO3)c1C#N	4	5	9	-4	10	41*	-4	5	-17
O=C(N=NC(=O)c1ccco1)c1ccc2c(O)n(N3C(=O)c4ccccc4C3=O)c(O)c2c1	-1	7	1	-2	-1	48*	-13	1	-6
CCCCCCc1c(O)c2ccccc2[nH]c1=O	-3	-3	4	0	3	2	nt	nt	nt
CCCCc1ccc(-c2csc(/C(C#N)=C\c3ccco3)n2)cc1	7	4	6	-1	26	41*	7	-5	1
CCc1ccc(-n2cccc2/C=C2/C(=N)N3C(=NC2=O)SN=C3S(C)(=O)=O)cc1	14	11	28	3	23	60*	64*	0	45*
Cc1ccc(S(=O)(=O)NCc2nnnn2-c2ccc(F)cc2)cc1	nt	5	4	nt	0	-2	nt	nt	nt
C=CCSc1nnc(NC(=O)c2cn(CC)c3nc(C)ccc3c2=O)s1	12	17	9	-4	26	48*	10	-64	12
O=C(Nc1ccc2nn(-c3ccccc3)nc2c1)c1ccc(Br)o1	4	-2	13	15	26	45*	35	38	-6
C[C@H](O)[C@@H]1C(=O)N2CCc3c([nH]c4ccccc34)[C@@H]2C[C@@H]1N(C)C(=O)Nc1cc(Cl)cc(Cl)c1	nt	3	7	nt	-2	10	nt	nt	nt
Cc1ccc(OCCNC(=O)c2ccccc2OCc2c(C)noc2C)cc1	nt	2	-1	-1	-1	1	nt	nt	nt
CC1=C(C(=O)N(C(C)C)C(C)C)CC(CC(=O)NCCCCc2ccccc2)C(=O)N1Cc1ccc(F)cc1 (centres undefined)	nt	0	-2	nt	0	3	nt	nt	nt
Cn1nc([N+](=O)[O-])nc1Sc1cccc2cccnc12	-2	-5	3	-2	0	46*	8	-33	-11
CCCn1c(NC(=O)C2COc3ccccc3O2)nc2ccccc21 (centres undefined)	-6	-7	3	-3	0	104*	5	-2	7
O=S(=O)(Nc1ccc(C(O)(C(F)(F)F)C(F)(F)F)cc1)c1cccc2cccnc12	nt	-2	-6	nt	2	-3	nt	nt	nt
O=c1c2c3nc4ccccc4nc3n(-c3ccc4c(c3)OCCO4)c2ncn1C1CCCC1	1	16	10	-3	1	128*	-2	-13	-18
CCCCN1C(=O)C(CC(=O)NCc2ccco2)CC(C(=O)N2CCCCCC2)=C1C (centres undefined)	nt	1	4	nt	-1	nt	nt	nt	nt
